Measured values gathered from unrelated publications.
Each line is one published result; the experiments were not run side by side. pIC50, pKi: −log10 of the molar value.
Target: Carbonic anhydrase 1 (CA1, Homo sapiens, UniProt P00915)
Effect on: enzyme activity
Action: inhibitor

`CC(C)c1cc2c(c(O)c1O)[C@@]13CCCC(C)(C)[C@@H]1[C@H](OC3=O)[C@H]2O` gave a pKi of 9.92.
The pKi of `N#C[Se]CCCCOc1ccc2c(-c3ccccc3)cc(=O)oc2c1` is reported as less than 4.00 (stopped-flow).
`O=C(Nc1cccc(C(F)(F)F)c1)Nc1ccc2c(c1)C=CCP(=O)(O)O2` has a pKi of less than 5.00 (stopped-flow).
With `NC(=S)N/N=C1/c2ccccc2[C@@H]2[C@H]1[C@@H](c1ccsc1)[C@H](C(=O)c1ccsc1)[C@H]2c1ccsc1` (racemic) the pIC50 was 6.34 (absorbance).
The pIC50 of `CC(C)c1cc2c(c(O)c1O)[C@@]13CCCC(C)(C)[C@@H]1[C@@H](O)[C@@H]2OC3=O` is reported as 8.79.
`O=C(Nc1ccc2c(c1)C=CCP(=O)(O)O2)c1ccccc1I` gave a pKi of less than 5.00 (stopped-flow).
For `CC(C)c1cc2c(c(O)c1O)[C@@]13CCCC(C)(C)[C@@H]1C[C@@H]2OC3=O`, the pKi was 8.64.
With `NC(=S)N/N=C1/c2ccccc2[C@@H]2[C@H]1[C@@H](c1ccccc1)[C@H](C(=O)c1ccccc1)[C@H]2c1ccccc1` (racemic) the pIC50 was 5.81 (absorbance).
For `CC(C)c1cc2c(c(O)c1O)[C@@]1(C(=O)O)CCCC(C)(C)[C@@H]1CC2`, the pIC50 was 8.51.
The pIC50 of `Cc1ccc([C@@H]2[C@@H](C(=O)c3cccs3)[C@H](c3ccco3)[C@H]3/C(=N\NC(N)=S)c4ccccc4[C@H]32)cc1` (racemic) is reported as 6.38 (absorbance).
The pKi of `O=C(Nc1ccc2c(c1)C=CCP(=O)(O)O2)c1ccc([N+](=O)[O-])cc1` is reported as less than 5.00 (stopped-flow).
With `NC(=S)N/N=C1/c2ccccc2[C@@H]2[C@H]1[C@@H](c1ccc(F)cc1)[C@H](C(=O)c1ccc(F)cc1)[C@H]2c1ccc(F)cc1` (racemic) the pIC50 was 6.53 (absorbance).
With `O=C(Nc1ccc2c(c1)C=CCP(=O)(O)O2)c1ccc(F)cc1` the pKi was less than 5.00 (stopped-flow).
`COc1ccc(C(=O)[C@@H]2[C@@H](c3ccc(OC)cc3)[C@@H]3c4ccccc4/C(=N/NC(N)=S)[C@@H]3[C@H]2c2ccc(OC)cc2)cc1` (racemic) has a pIC50 of 5.97 (absorbance).
For `Cc1cc(=O)oc2cc(OCCCC[Se]C#N)ccc12`, the pKi was less than 4.00 (stopped-flow).
